Measurements taken from ChEMBL document CHEMBL1821634, “Design and synthesis of (+)-discodermolide-paclitaxel hybrids leading to enhanced biological activity” (J Med Chem, 2011).
Active and inactive are the calls of the source. The rule behind the calls is not given here.

Legend:
MCF7 = assay: Antiproliferative activity against human MCF7 cells after 96 hrs by SRB method; type: functional, cell-based; settings: MCF7, 96 h
In short: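 MCF-7 cells grown in RPMI plus 10% fetal bovine serum, seeded at 2000 per well. Increasing drug concentrations added 18 h post-plating. Incubation for 96 h at 37 °C, with the later fixation allowing for growth rate, then SRB staining. IC50 is the concentration giving 50% growth inhibition.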

Bos taurus = species: Bos taurus; assay: Induction of bovine brain tubulin polymerization at 3 uM after 30 mins by SDS-PAGE
In short: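 Tubulin (2.5 μM) in 0.1 M MES, 1 mM EGTA, 1 mM MgCl₂ with 2 mM GTP, incubated with drug at 3 μM for 30 min at 37 °C. Polymer pelleted at 120000g, 37 °C, 1 h. Pellet dissolved in SDS sample buffer and analysed by SDS-PAGE.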

A549 = assay: Antiproliferative activity against human A549 cells after 72 hrs by SRB method; type: functional, cell-based; settings: A549, 72 h
In short: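 Cells kept in RPMI with 10% FBS; 800 A549 cells seeded per well, drugs added at increasing concentrations 18 h after plating. Incubated 72 h at 37 °C, then fixed and stained with SRB. IC50 taken as concentration inhibiting growth by 50%.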

SMILES	IC50 (MCF7) [nM]	Activity (Bos taurus)	IC50 (A549) [nM]
C=C/C=C\[C@H](C)[C@H](OC(=O)NCCCCNC(=O)c1ccc(N=[N+]=[N-])cc1)[C@@H](C)[C@H](O)[C@@H](C)C/C(C)=C\[C@H](C)[C@@H](O)[C@@H](C)/C=C\[C@@H](O)C[C@@H]1OC(=O)[C@H](C)[C@@H](O)[C@H]1C	2.71	Active	3.76
C=C/C=C\[C@H](C)[C@H](OC(=O)NCCCNC(=O)c1ccc(N=[N+]=[N-])cc1)[C@@H](C)[C@H](O)[C@@H](C)C/C(C)=C\[C@H](C)[C@@H](O)[C@@H](C)/C=C\[C@@H](O)C[C@@H]1OC(=O)[C@H](C)[C@@H](O)[C@H]1C	1.9	Active	1.21
C=C/C=C\[C@H](C)[C@H](OC(N)=O)[C@@H](C)[C@H](O)[C@@H](C)C/C(C)=C\[C@H](C)[C@@H](O)[C@@H](C)/C=C\[C@@H](O)C[C@@H]1OC(=O)[C@H](C)[C@@H](O)[C@H]1C [DISERMOLIDE]	7.98	Active	9.34
C=C/C=C\[C@H](C)[C@H](OC(=O)NCCNC(=O)c1ccc(N=[N+]=[N-])cc1)[C@@H](C)[C@H](O)[C@@H](C)C/C(C)=C\[C@H](C)[C@@H](O)[C@@H](C)/C=C\[C@@H](O)C[C@@H]1OC(=O)[C@H](C)[C@@H](O)[C@H]1C	3.64	Active	5.61
C=C/C=C\[C@H](C)[C@H](OC(=O)NCCCNC(=O)c1ccc(C2(C(F)(F)F)N=N2)cc1)[C@@H](C)[C@H](O)[C@@H](C)C/C(C)=C\[C@H](C)[C@@H](O)[C@@H](C)/C=C\[C@@H](O)C[C@@H]1OC(=O)[C@H](C)[C@@H](O)[C@H]1C	1.92	Active	2.64
C=C/C=C\[C@H](C)[C@H](OC(=O)NCCCNC(=O)c1cccc(N=[N+]=[N-])c1)[C@@H](C)[C@H](O)[C@@H](C)C/C(C)=C\[C@H](C)[C@@H](O)[C@@H](C)/C=C\[C@@H](O)C[C@@H]1OC(=O)[C@H](C)[C@@H](O)[C@H]1C	1.66	Active	1.05
CC(=O)O[C@H]1C(=O)[C@@]2(C)[C@H]([C@H](OC(=O)c3ccccc3)[C@]3(O)C[C@H](OC(=O)[C@H](O)[C@@H](NC(=O)c4ccccc4)c4ccccc4)C(C)=C1C3(C)C)[C@]1(OC(C)=O)CO[C@@H]1C[C@@H]2O [PACLITAXEL]	0.91	–	3.14
